The results in this text go back to ChEMBL document CHEMBL1151459, “Bile and unsaturated fatty acids inhibit the binding of cholera toxin and Escherichia coli heat-labile enterotoxin to GM1 receptor” (Antimicrob Agents Chemother, 2008).

Assay [1] is filed under the species Oryctolagus cuniculus. Put plainly: Inhibition of intestinal fluid accumulation in rabbit ligated ileal loop model injected in presence of cholera toxin after 16 hrs. To be noted: Ileum. It counts as functional.
The subject of assay [2] is Vibrio cholerae. The assay can be described thus: Blockade of anti-CT antibody binding site of Vibrio cholerae cholera toxin preincubated for 15 mins before addition of anti-CT immunoglobulin G by immunoprecipitation-based SDS-PAGE.
The subject of assay [3] is Vibrio cholerae. Put plainly: Binding affinity to Vibrio cholerae cholera toxin assessed as apparent isoelectric point at 100 mM by isoelectric focusing analysis (isoelectric point Rvb=6.8).
For assay [4], the system named is Vibrio cholerae. The assay can be described thus: Binding affinity to Vibrio cholerae cholera toxin assessed as decrease in fluorescence intensity by fluorescence emission spectroscopy.
The species entered for assay [5] is Oryctolagus cuniculus. The assay can be described thus: Inhibition of intestinal fluid accumulation in rabbit ligated ileal loop model at 3.3 mM injected in presence of cholera toxin after 16 hrs. In kind it is functional. To be noted: Ileum.
The species entered for assay [6] is Oryctolagus cuniculus. The assay can be described thus: Inhibition of intestinal fluid accumulation in rabbit ligated ileal loop model at 21 mM injected in presence of heat labile enterotoxin after 16 hrs. It counts as functional. To be noted: Ileum. Summed up: (§1)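 Rabbits were starved overnight with free access to water, then anesthetized. The ileum was tied into consecutive 7-cm loops proximal to the mesoappendix. LT-containing cell lysate (750 μl) was injected alone or with sodium linolate. After 16 h the fluid in each loop was collected and expressed as ml per cm loop length. Results are means ± SD of three independent experiments.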

Assay [7] concerns Vibrio cholerae. The assay can be described thus: Binding affinity to Vibrio cholerae cholera toxin assessed as inhibition of cholera toxin binding to ganglioside GM1 receptor relative to ganglioside GM1 receptor antagonist […].
The next assay relates to Escherichia coli. Put plainly: Binding affinity to enterotoxigenic Escherichia coli 12566 heat-labile enterotoxin assessed as inhibition of heat-labile enterotoxin binding to ganglioside GM1 receptor. In short, it runs like this: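 A clarified sonicated PBS lysate of E. coli 12566 containing LT (90 μl) was incubated with or without ligand in 100 μl for 15 min at room temperature. Samples were serially diluted onto immobilized GM1 and detected by ELISA with polyclonal rabbit anti-CT serum as primary antibody.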

The nature of assay [8]: Binding affinity to Vibrio cholerae cholera toxin assessed as inhibition of cholera toxin binding to ganglioside GM1 receptor treated 15 mins before receptor addition by ELISA.
The nature of assay [9]: Binding affinity to Vibrio cholerae cholera toxin assessed as quenching of intrinsic fluorescence by two-state binding model assay.
Assay [10] in a line: Inhibition of intestinal fluid accumulation in rabbit ligated ileal loop model assessed as fluid level at 1.65 mM injected in presence of cholera toxin after 16 hrs (RVb=1.6 +/- 0.2 ml/cm). In kind it is functional, Oryctolagus cuniculus, Ileum.
Assay [11] is described as follows: Inhibition of intestinal fluid accumulation in rabbit ligated ileal loop model assessed as fluid level at 10.5 mM injected in presence of heat labile enterotoxin after 16 hrs (RVb=5.5 +/- 1 ml). It counts as functional, Oryctolagus cuniculus, Ileum. In short, it runs like this: as §1

The source made the active and inactive calls. The rule behind the calls is not given here.

As for `CCCCC/C=C\C/C=C\CCCCCCCC(=O)O`, the Activity entry in the assay listed under Oryctolagus cuniculus [1] was “Dose-dependent effect”. Moreover, the result with Vibrio cholerae [2] was inactive. Besides, the outcome in the assay with Vibrio cholerae [3], in the assay with Vibrio cholerae [4] and in the assay listed under Oryctolagus cuniculus [6] was Active. Besides, the inhibition entry in the assay listed under Oryctolagus cuniculus [5] and with Escherichia coli was “Active” throughout. Besides, the Ratio in the assay with Vibrio cholerae [7] was 200.

`CCCCC/C=C\C/C=C\C/C=C\C/C=C\CCCC(=O)O` [ARACHIDONIC ACID]: the IC50 in [8] was determined as 380 µM. The Kd in [9] was found to be 180 µM. In addition, in the assay on Escherichia coli, the inhibition result is “Active”.

For the molecule `CCCCC/C=C\C/C=C\CCCCCCCC(=O)O` [LINOLEIC ACID], in assay [8], the IC50 amounted to 410 µM.

Turning to `CCCCCCCC/C=C\CCCCCCCC(=O)O` [OLEIC ACID], in assay [8], the IC50 amounted to 410 µM. The Kd in assay [9] stood at 160 µM. Further, the inhibition result in the assay on Escherichia coli is “Active”.

Take `CCCCCCCCCCCCCCCC(=O)O` [PALMITIC ACID]: the IC50 in [8] amounted to 5800 µM.

Consider `CCCCC/C=C\C/C=C\CCCCCCCC(=O)[O-].[Na+]` [SODIUM LINOLATE], for which the Kd in assay [9] came out at 130 µM. Further, the Activity is 0.76 mL/cm in [10] and 1 mL in [11].

For `CCCCCCCCCCCCCCCCCC(=O)O` [STEARIC ACID], in assay [8], the IC50 came out at 5270 µM.

Usually IC50 stands for the concentration that gives 50% inhibition. As usually defined, the Kd is the concentration at which binding is half-saturated.
